ChEMBL document CHEMBL1833949, “High affinity sialoside ligands of myelin associated glycoprotein” (Bioorg Med Chem Lett, 2011)

What was measured:
[1] = molecular target: T1, Myelin-associated glycoprotein (Homo sapiens, UniProt P20916); test: Inhibition of MAG
T1 sequence (P20916 whole entry): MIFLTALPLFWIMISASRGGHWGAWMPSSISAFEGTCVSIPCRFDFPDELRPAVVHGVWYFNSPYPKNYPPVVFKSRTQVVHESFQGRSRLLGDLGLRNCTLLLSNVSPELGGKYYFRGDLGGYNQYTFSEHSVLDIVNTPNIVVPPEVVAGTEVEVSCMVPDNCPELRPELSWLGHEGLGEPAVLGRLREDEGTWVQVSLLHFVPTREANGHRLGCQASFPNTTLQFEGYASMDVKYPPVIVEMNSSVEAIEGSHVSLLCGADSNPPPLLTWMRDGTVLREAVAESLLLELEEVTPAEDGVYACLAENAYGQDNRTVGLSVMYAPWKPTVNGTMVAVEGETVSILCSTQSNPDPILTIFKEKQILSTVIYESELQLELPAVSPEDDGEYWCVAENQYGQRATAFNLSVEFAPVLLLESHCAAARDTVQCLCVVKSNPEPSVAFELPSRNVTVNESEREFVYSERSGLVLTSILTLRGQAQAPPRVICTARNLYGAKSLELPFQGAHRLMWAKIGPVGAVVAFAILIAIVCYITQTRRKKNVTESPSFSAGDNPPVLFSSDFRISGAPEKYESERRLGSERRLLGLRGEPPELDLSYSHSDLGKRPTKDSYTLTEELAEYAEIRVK
In short: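 Competition format: MAG-Fc chimera binding to a polymeric ligand adsorbed on plate wells, with the inhibitor titrated to give IC50. Each compound was run in triplicate and assayed on three separate days, each time alongside at least one other compound to check for drift. IC50 is the mean and standard deviation of the three separate assays.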

[2] = molecular target: T1, Myelin-associated glycoprotein; test: Binding affinity to wild type MAG at 400 uM by Isothermal titration calorimetry
[3] = molecular target: T1, Myelin-associated glycoprotein; test: Inhibition of MAG -Fc chimera expressed in CHO cells using NeuAc alpha2-3Galbeta1-4GlcNAc-R coupled biotinylated polyacrylamide after 30 mins by ELISA; format: cell-based
In short: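 Each compound was run in triplicate and assayed on three separate days, each time alongside at least one other compound to check for drift. IC50 is the mean and standard deviation of the three separate assays.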

[4] = molecular target: T1, Myelin-associated glycoprotein; test: Binding affinity to MAG
In short: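 Competitive inhibition of MAG-Fc chimera binding to a polymeric ligand adsorbed in microplate wells, run in triplicate. Each compound was assayed three times on separate days, alongside at least one other compound, and the IC50 reported as mean and standard deviation. Apparent Kd values were calculated from IC50 against a reference ligand whose Kd was measured by isothermal titration calorimetry.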

Question: `CC(=O)N[C@H]1[C@@H](O[C@H](C)[C@H](N)C(=O)O)O[C@H](CO)[C@H](O)[C@@H]1O[C@@H]1O[C@H](CO)[C@H](O)[C@H](O[C@]2(C(=O)O)C[C@H](O)[C@@H](NC(C)=O)[C@H]([C@H](O)[C@H](O)CO)O2)[C@H]1O` was tested. Which IC50 [1] did it give?
Answer: 1200 nM

Question: With `COC(=O)[C@@H](NC(C)=O)[C@@H](C)O[C@H]1O[C@H](CO)[C@H](O)[C@H](O[C@@H]2O[C@H](CO)[C@H](O)[C@H](O[C@]3(C(=O)O)C[C@H](O)[C@@H](NC(C)=O)[C@H]([C@H](O)[C@H](O)CO)O3)[C@H]2O)[C@H]1NC(C)=O` as the compound, how does the Kd [2] read?
Answer: 1900 nM

Question: What about the IC50 [3] of the same compound?
Answer: 1200 nM

Question: Which IC50 [1] does the source give for `CC(=O)N[C@H]1[C@@H](OCc2ccccc2)O[C@H](CO)[C@H](O)[C@@H]1O[C@@H]1O[C@H](CO)[C@H](O)[C@H](O[C@]2(C(=O)O)C[C@H](O)[C@@H](NC(C)=O)[C@H]([C@H](O)[C@H](O)CO)O2)[C@H]1O` here?
Answer: 52000 nM

Question: How did the Kd [4] turn out when `O=C(CF)N[C@H]1[C@H]([C@H](O)[C@H](O)CNC(=O)c2ccccc2)O[C@@](OCc2cccc(F)c2F)(C(=O)O)C[C@@H]1O` was run?
Answer: 500 nM

Question: What does the source list for `COC(=O)[C@@H](NC(C)=O)[C@@H](C)O[C@H]1O[C@H](CO)[C@H](O)[C@H](O[C@@H]2O[C@H](CO)[C@H](O)[C@H](O[C@]3(C(=O)O)C[C@H](O)[C@@H](NC(C)=O)[C@H]([C@H](O)[C@H](O)CNC(=O)c4ccc(Cl)cc4)O3)[C@H]2O)[C@H]1NC(C)=O`?
Answer: Kd [2]: 1000 nM; IC50 [3]: 610 nM

Question: Which Kd [2] does the source give for `COC(=O)[C@@H](NC(C)=O)[C@@H](C)O[C@H]1O[C@H](CO[C@]2(C(=O)O)C[C@H](O)[C@@H](NC(C)=O)[C@H]([C@H](O)[C@H](O)CO)O2)[C@H](O)[C@H](O[C@@H]2O[C@H](CO)[C@H](O)[C@H](O)[C@H]2O)[C@H]1NC(C)=O` here?
Answer: 13000 nM

Question: And the IC50 [3]?
Answer: 7900 nM

Question: `COC(=O)[C@@H](NC(C)=O)[C@@H](C)O[C@H]1O[C@H](CO[C@]2(C(=O)O)C[C@H](O)[C@@H](NC(C)=O)[C@H]([C@H](O)[C@H](O)CNC(=O)c3ccc(F)cc3)O2)[C@H](O)[C@H](O[C@@H]2O[C@H](CO)[C@H](O)[C@H](O[C@]3(C(=O)O)C[C@H](O)[C@@H](NC(C)=O)[C@H]([C@H](O)[C@H](O)CO)O3)[C@H]2O)[C@H]1NC(C)=O` was tested. Which Kd [2] did it give?
Answer: 15 nM

Question: What about the IC50 [3] of the same compound?
Answer: 9 nM

Question: For `CC(=O)N[C@H]1[C@@H](O[C@H](C)[C@H](N)C(=O)O)O[C@H](CO[C@]2(C(=O)O)C[C@H](O)[C@@H](NC(C)=O)[C@H]([C@H](O)[C@H](O)CO)O2)[C@H](O)[C@@H]1O[C@@H]1O[C@H](CO)[C@H](O)[C@H](O[C@]2(C(=O)O)C[C@H](O)[C@@H](NC(C)=O)[C@H]([C@H](O)[C@H](O)CO)O2)[C@H]1O`, which IC50 [1] is on record?
Answer: 300 nM

Question: How did the Kd [2] turn out when `COC(=O)[C@@H](NC(C)=O)[C@@H](C)O[C@H]1O[C@H](CO)[C@H](O)[C@H](O[C@@H]2O[C@H](CO)[C@H](O)[C@H](O[C@]3(C(=O)O)C[C@H](O)[C@@H](NC(C)=O)[C@H]([C@H](O)[C@H](O)CNC(=O)c4ccc(F)cc4)O3)[C@H]2O)[C@H]1NC(C)=O` was run?
Answer: 130 nM

Question: What about the IC50 [3] of the same compound?
Answer: 79 nM

Question: How did the Kd [4] turn out when `CC(=O)N[C@H]1[C@H]([C@H](O)[C@H](O)CNC(=O)c2ccccc2)O[C@@](O[C@H]2[C@@H](O)[C@@H](CO)O[C@@H](O[C@H]3[C@@H](O)[C@@H](CO)O[C@@H](OCC[Si](C)(C)C)[C@@H]3O)[C@@H]2O)(C(=O)O)C[C@@H]1O` was run?
Answer: 32000 nM

Question: How did the Kd [2] turn out when `COC(=O)[C@@H](NC(C)=O)[C@@H](C)O[C@H]1O[C@H](CO[C@]2(C(=O)O)C[C@H](O)[C@@H](NC(C)=O)[C@H]([C@H](O)[C@H](O)CO)O2)[C@H](O)[C@H](O[C@@H]2O[C@H](CO)[C@H](O)[C@H](O[C@]3(C(=O)O)C[C@H](O)[C@@H](NC(C)=O)[C@H]([C@H](O)[C@H](O)CNC(=O)c4ccc(F)cc4)O3)[C@H]2O)[C@H]1NC(C)=O` was run?
Answer: 480 nM

Question: What about the IC50 [3] of the same compound?
Answer: 300 nM

Question: `COC(=O)[C@@H](NC(C)=O)[C@@H](C)O[C@H]1O[C@H](CO[C@]2(C(=O)O)C[C@H](O)[C@@H](NC(C)=O)[C@H]([C@H](O)[C@H](O)CNC(=O)c3ccc(Cl)cc3)O2)[C@H](O)[C@H](O[C@@H]2O[C@H](CO)[C@H](O)[C@H](O)[C@H]2O)[C@H]1NC(C)=O` was tested. Which Kd [2] did it give?
Answer: 1000 nM

Question: And the IC50 [3]?
Answer: 640 nM

Question: `CC(=O)N[C@@H]1[C@@H](O[C@@H]2O[C@H](CO)[C@H](O)[C@H](O[C@]3(C(=O)O)C[C@H](O)[C@@H](NC(C)=O)[C@H]([C@H](O)[C@H](O)CO)O3)[C@H]2O)[C@@H](O)[C@@H](CO)O[C@H]1Sc1ccc(C)cc1` was tested. Which IC50 [1] did it give?
Answer: 272000 nM

Question: With `CC(=O)N[C@H]1[C@H](OCC[Si](C)(C)C)O[C@H](CO)[C@H](O)[C@@H]1O[C@@H]1O[C@H](CO)[C@H](O)[C@H](O[C@]2(C(=O)O)C[C@H](O)[C@@H](NC(C)=O)[C@H]([C@H](O)[C@H](O)CO)O2)[C@H]1O` as the compound, how does the Kd [4] read?
Answer: 180000 nM

Question: What does the source list for `COC(=O)[C@@H](NC(C)=O)[C@@H](C)O[C@H]1O[C@H](CO[C@]2(C(=O)O)C[C@H](O)[C@@H](NC(C)=O)[C@H]([C@H](O)[C@H](O)CNC(=O)c3ccc(F)cc3)O2)[C@H](O)[C@H](O[C@@H]2O[C@H](CO)[C@H](O)[C@H](O)[C@H]2O)[C@H]1NC(C)=O`?
Answer: Kd [2]: 1760 nM; IC50 [3]: 1100 nM

Question: What does the source list for `COC(=O)[C@@H](NC(C)=O)[C@@H](C)O[C@H]1O[C@H](CO)[C@H](O)[C@H](O[C@@H]2O[C@H](CO)[C@H](O)[C@H](O[C@]3(C(=O)O)C[C@H](O)[C@@H](NC(C)=O)[C@H]([C@H](O)[C@H](O)CNC(=O)c4ccccc4)O3)[C@H]2O)[C@H]1NC(C)=O`?
Answer: Kd [2]: 1000 nM; IC50 [3]: 650 nM
